# ChEMBL document CHEMBL1144701, “Synthesis and anti-HIV1 biological activity of novel 5''-ATSAO compounds” (Bioorg Med Chem, 2008)
# What was measured:
# [1] = tested on: Human immunodeficiency virus 2; experiment: Antiviral activity against HIV2 ROD in CEM cells assessed as inhibition of virus-induced cytopathogenicity after 4 days; type: functional, organism-based; details: Human immunodeficiency virus 2, ROD, CCRF-CEM, 96 h
# Method in brief: (§1)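 CEM cells at 4 × 10⁵/mL infected with about 100 CCID₅₀ per mL of cell suspension (HIV-1 IIIB or HIV-2 ROD). Infected suspension mixed 1:1 with serial compound dilutions. Giant cell formation scored microscopically after 4 days. EC₅₀ is the concentration inhibiting virus-induced cytopathicity by 50%.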
# [2] = Cytotoxicity against mock-infected human CEM cells assessed as reduction of cell viability after 4 days; type: cell-based; details: mock-infected CEM (CCRF-CEM) cells
# Method in brief: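 Mock-infected CEM cells, plated as in the parallel infection assay at 4 × 10⁵/mL, mixed 1:1 with serial compound dilutions. CC₅₀ is the concentration reducing the number of viable cells by 50%.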
# [3] = tested on: Human immunodeficiency virus 1; experiment: Antiviral activity against HIV1 3B in CEM cells assessed as inhibition of virus-induced cytopathogenicity after 4 days; type: functional, organism-based; details: Human immunodeficiency virus 1, 3B, CCRF-CEM, 96 h; method in brief: as §1
# [4] = tested on: Human immunodeficiency virus 1; experiment: Antiviral activity against HIV1 in MT4 cells; type: functional, organism-based; details: Human immunodeficiency virus 1, MT4
Structure (SMILES),EC50 [1] [µM],EC50 [3] [µM],EC50 [4] [µM],CC50 at 96 h [2] [µM]
Cc1cn([C@@H]2O[C@H](CO[Si](C)(C)C(C)(C)C)[C@@]3(OS(=O)(=O)C=C3N)[C@H]2O[Si](C)(C)C(C)(C)C)c(=O)[nH]c1=O,> 4,–,–,16
Cc1cn([C@@H]2O[C@H](CO[Si](C)(C)C(C)(C)C)[C@@]3(NS(=O)(=O)C=C3N)[C@H]2O[Si](C)(C)C(C)(C)C)c(=O)[nH]c1=O,> 100,0.33,0.13,19.1
Cc1cn([C@@H]2O[C@H](CO[Si](C)(C)C(C)(C)C)[C@]3(C(N)=C(c4ccccc4)S(=O)(=O)N3C)[C@H]2O[Si](C)(C)C(C)(C)C)c(=O)n(C)c1=O,> 2,> 2,–,10.9
Cc1cn([C@@H]2O[C@H](CO[Si](C)(C)C(C)(C)C)[C@@]3(NS(=O)(=O)C(c4ccccc4)=C3N)[C@H]2O[Si](C)(C)C(C)(C)C)c(=O)[nH]c1=O,≥ 2,≥ 2,–,≥ 10

# Now from value to molecule, other results behind:
EC50 [1] [µM],EC50 [3] [µM],EC50 [4] [µM],Structure (SMILES),CC50 at 96 h [2] [µM]
> 50,> 50,–,CCn1c(=O)c(C)cn([C@@H]2O[C@H](CO[Si](C)(C)C(C)(C)C)[C@@]3(NS(=O)(=O)C(c4ccccc4)=C3N)[C@H]2O[Si](C)(C)C(C)(C)C)c1=O,≥ 10
30,> 50,–,Cc1cn([C@@H]2O[C@H](CO[Si](C)(C)C(C)(C)C)[C@@]3(NS(=O)(=O)C(c4ccccc4)=C3N)[C@H]2O[Si](C)(C)C(C)(C)C)c(=O)n(C(=O)OC(C)(C)C)c1=O,≥ 10
> 50,> 50,–,Cc1cn([C@@H]2O[C@H](CO[Si](C)(C)C(C)(C)C)[C@@]3(NS(=O)(=O)C(c4ccccc4)=C3N)[C@H]2O[Si](C)(C)C(C)(C)C)c(=O)n(C)c1=O,≥ 10
